# Screening results deposited in PubChem BioAssay by several laboratories.
# Most compounds without a hit are left out; they make up all but 2.6% or so of the library.
# SENP8 block-1: SENP8 protease inhibitors, primary screen, biochemical, luminescence; Sentrin-specific protease 8 (Homo sapiens), Q96LD8; purified SENP8, Z-RLRGG-aminoluciferin cleavage; inhibition, % at 10 µM; 330,000 compounds, 1.2% hits; AID 2540, 2010; in the data active = inhibition above about 50%
# Target sequence (Q96LD8 whole entry, looked up): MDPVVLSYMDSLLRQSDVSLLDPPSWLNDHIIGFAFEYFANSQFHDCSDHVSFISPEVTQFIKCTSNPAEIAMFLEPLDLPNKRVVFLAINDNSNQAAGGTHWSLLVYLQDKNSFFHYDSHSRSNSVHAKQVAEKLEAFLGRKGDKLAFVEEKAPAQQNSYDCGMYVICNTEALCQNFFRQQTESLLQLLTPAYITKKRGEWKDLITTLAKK
# SENP8 block-2: human SENP8 protease inhibitors, primary screen, biochemical, fluorescence, Nedd8 protein substrate, uHTS. Sentrin-specific protease 8 (Homo sapiens), Q96LD8. recombinant SENP8. inhibition, % at 20 µM. 360,000 compounds, 0.64% hits; in the data active = inhibition mostly above about 40%, no sharp cut-off; inactive = mostly below about 27%
# SENP6 inh: SENP6 protease inhibitors, primary screen, biochemical, luminescence, uHTS. 330,000 compounds, 1.8% hits. Recombinant SENP6 catalytic domain, aminoluciferin luminescence. inhibition, % at 10 µM. Sentrin-specific protease 6 (Homo sapiens), Q9GZR1. AID 2599, 2010;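 active = inhibition above about 50% at the single tested dose, limit read from the data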;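 also: plate controls were DMSO wells with enzyme for no effect and DMSO wells lacking enzyme for full effect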
# SENP1 inh: human SENP1 catalytic domain inhibitors, primary screen, biochemical, FRET, uHTS. Sentrin-specific protease 1 (Homo sapiens), Q9P0U3. inhibition, % at 10 µM. 360,000 compounds, 0.21% hits. recombinant SENP1 catalytic domain, CyPet-SUMO1-YPet FRET cleavage;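 active = inhibition at least 30% at 10 µM, raw YFP signal under a set limit, fluorescence ratio 0.5 to 1.5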;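 also: 0% = enzyme with DMSO and 100% = no enzyme wells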
#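 Controls: no-enzyme wells low, DMSO-plus-enzyme wells high control. Test system: human recombinant His6-tagged SENP1 catalytic domain enzyme. Reagent: SFCypet-SUMO1-SFYpet FRET protein substrate, 25 nM final. Doses: one dose per compound, 10 µM, 0.5% DMSO. Detection: FRET, CFP and YFP emission. Timing: 50 min reaction at room temperature.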
# UCH37 inh: inhibitors of human UCH37 deubiquitinase, primary screen, biochemical, Ub-AMC cleavage, fluorescence | Ubiquitin carboxyl-terminal hydrolase isozyme L5 (Homo sapiens), Q9Y5K5 | 330,000 compounds, 0.33% hits | inhibition, % (no concentration beside the values) | purified proteasome/UCH37;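 active = mean inhibition over replicate wells above about 20%, limit read from the data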;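 also: 0% = compound-free wells with enzyme and 100% = wells lacking proteasome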
# Target sequence (Q9Y5K5 whole entry, looked up): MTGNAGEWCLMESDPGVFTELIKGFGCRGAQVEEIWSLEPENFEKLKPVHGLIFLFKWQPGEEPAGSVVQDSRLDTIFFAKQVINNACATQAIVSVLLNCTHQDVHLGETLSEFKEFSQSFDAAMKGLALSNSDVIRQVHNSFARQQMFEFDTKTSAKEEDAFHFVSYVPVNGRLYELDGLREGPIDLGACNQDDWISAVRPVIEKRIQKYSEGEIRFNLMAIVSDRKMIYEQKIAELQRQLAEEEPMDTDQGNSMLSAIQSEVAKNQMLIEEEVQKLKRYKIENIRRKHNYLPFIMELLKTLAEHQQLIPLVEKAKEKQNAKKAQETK
#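 Reagent: Ub-AMC substrate; assay system: Proteasome-associated human UCH37 deubiquitinase; controls: no-proteasome and no-compound wells; read-out: % inhibition of Ub-AMC cleavage fluorescence; timing: 30 min preincubation with enzyme, 25 min cleavage at room temperature; signal: AMC fluorescence from Ub-AMC cleavage, excitation 355 nm, emission 460 nm; buffer or medium: Tris-HCl pH 7.4 plus ovalbumin, ATP-MgCl2, DTT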
# SENP7 inh: SENP7 protease inhibitors, primary screen, biochemical, luminescence, uHTS | recombinant SENP7, Z-RLRGG-aminoluciferin luminescence, 40 min | inhibition, % at 5 µM | Sentrin-specific protease 7 (Homo sapiens), Q9BQF6 | 330,000 compounds, 1.5% hits;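 active = inhibition above about 50% at the single test dose, limit read from the data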;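 also: plate controls were DMSO with enzyme for no effect and no enzyme buffer wells for full effect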
# SENP8 conf: SENP8 protease inhibitors, retest, confirmation, biochemical, luminescence, single concentration. shares compounds with SENP7 inh. Recombinant SENP8, Z-RLRGG-aminoluciferin luminescence, 60 min. inhibition, % at 12.5 µM. 6,200 compounds, 40% hits. AID 488912, 2010;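 active = mean inhibition across replicates above about 50%, limit read from the data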
# SENP6 confirm: SENP6 protease inhibitors, confirmation, biochemical, luminescence, single concentration; inhibition, % at 12.5 µM; 6,200 compounds, 58% hits; recombinant SENP6, Z-RLRGG-aminoluciferin luminescence; shares compounds with SENP7 inh
# SENP7 confirm: SENP7 protease inhibitors, retest, confirmation, biochemical, luminescence, single concentration | shares compounds with SENP7 inh | recombinant SENP7, Z-RLRGG-aminoluciferin luminescence, 40 min | inhibition, % at 12.5 µM | 6,200 compounds, 69% hits | AID 488917, 2010
# Casp3 select: caspase-3 protease inhibitors, confirmation, selectivity assay for SENP inhibitor project, biochemical, single concentration; shares compounds with SENP7 inh; purified caspase-3, Z-DEVD-aminoluciferin luminescence, 60 min; inhibition, % at 12.5 µM; 6,200 compounds, 60% hits;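 active = mean inhibition above about 50%, limit read from the data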;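 also: plate controls were enzyme with DMSO for no effect and wells without caspase-3 for full effect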
# Luc interf: interferes with luciferase luminescence in SENP counter-screen | shares compounds with SENP7 inh | Pre-incubated SENP8/Z-RLRGG-aminoluciferin, luciferase luminescence interference | inhibition, % at 12.5 µM | 6,200 compounds, 39% hits;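 active = mean inhibition above about 50% when retested at one dose, limit read from the data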;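 also: plate controls were DMSO wells with completed reaction for no effect and substrate without enzyme for full effect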
# * marks the source's active call; other numbers are inactive results; x = not tested or not shown.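 The calls were made as follows, unless noted: active = mean inhibition above about 50% in the one-dose retest (limit read from the data); inactive = the rest.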
SMILES,SENP8 block-1,SENP8 block-2,SENP6 inh,SENP1 inh,UCH37 inh,SENP7 inh,SENP8 conf,SENP6 confirm,SENP7 confirm,Casp3 select,Luc interf
COc1ccc(NC(=O)CC(C)=NNC(=O)C(=O)NC2CCCCC2)c(OC)c1,x,x,x,x,0.5,x,x,x,x,x,x
O=C(NN=Cc1ccccc1O)C1(O)c2ccccc2-c2ccccc21,x,x,x,x,-27.8,x,x,x,x,x,x
CCOc1ccc(OCCn2nnc3ccccc3c2=O)cc1,57.7*,-4.7,68.6*,-3.2,4.3,67.2*,36.5,59.5*,88.9*,80.7*,50.1*
O=[N+]([O-])c1cccnc1NCCc1ccccc1,80.9*,9.7,94.9*,0.3,2.2,88.0*,41.1,69.3*,87.9*,71.8*,17.4
COc1ccc2cc(-c3ccccc3F)ncc2c1,96.6*,-119.2,97.4*,-3.1,0.9,99.8*,98.3*,99.2*,102.8*,96.3*,96.8*
CC(=NNc1nccnc1Cl)c1ccc(Cl)c(Cl)c1,x,x,x,x,4.3,x,x,x,x,x,x
COc1cccc(-c2nc(=S)c3c(o2)CCCC3)c1,33.5,9.8,65.0*,0.9,1.3,0.4,37.5,21.2,59.7*,28.5,25.3
O=C(NN=Cc1cc(Br)c(Br)o1)c1cc2ccccc2o1,x,x,x,x,-55.7,x,x,x,x,x,x
Clc1nc2ccccc2cc1C=NNc1nc2ccccc2[nH]1,x,x,x,x,3.2,x,x,x,x,x,x
CCN1CCN(C(=O)CSc2cc(=O)n(C)c3ccccc23)CC1,-1.2,-12.9,-14.6,-0.7,0.8,89.8*,8.2,4.9,4.1,0.2,1.4
O=C(NN=Cc1ccc2c(c1)OCO2)c1ccccc1,x,-43.4,x,1.1,9.4,x,x,x,x,x,x
C(=C\n1nnc2ccccc21)/c1ccccn1,73.8*,14.3,76.4*,0.6,4.0,79.4*,81.0*,80.4*,95.8*,89.3*,74.4*
Cc1ccsc1/C=N/Nc1nc2ccccc2s1,72.0*,-173.3,86.7*,-3.2,x,85.6*,-8.8,61.9*,86.7*,47.0,58.1*
Cc1ccccc1-c1nc(-c2ccc(Br)o2)no1,58.4*,14.0,71.7*,-1.8,1.7,66.8*,21.6,64.3*,86.4*,44.7,37.7
O=[N+]([O-])c1ccc(-c2nn(-c3ccccc3)cc2C=Nn2c(-c3ccncc3)n[nH]c2=S)cc1,x,x,x,x,7.6,x,x,x,x,x,x
CCOc1ccc(C(=O)NN=Cc2c(C)[nH]c(=O)[nH]c2=O)cc1,x,x,x,x,-91.2,x,x,x,x,x,x
COc1cc(C=NNC(=O)c2ccccc2)ccc1O,x,x,x,x,6.4,x,x,x,x,x,x
O=C(Nc1cccc(Cl)c1)c1ccc2ncsc2c1,48.9,9.1,56.6*,0.8,-0.8,62.1*,60.1*,59.6*,86.1*,51.3*,67.7*
CC(CC(=O)Nc1ccc(Cl)cc1Cl)=NNC(N)=S,x,x,x,x,1.4,x,x,x,x,x,x
